According to ChEMBL document CHEMBL2021826, “Ester and carbamate ester derivatives of Biochanin A: synthesis and in vitro evaluation of estrogenic and antiproliferative activities” (Bioorg Med Chem, 2012):
The source made the active and inactive calls. No cut-off for these calls is given here.

Experiments:
Homo sapiens [1] = organism: Homo sapiens; assay: Estrogenic activity at estrogen receptor in human MCF7:D5L cells co-expressing ERE assessed as induction of luciferase gene expression at 100 nM after 16 hrs by microplate reader relative to untreated vehicle control; type: cell-based
Summary of the method: (§1)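 Separate wells received 100 nM PPT, or 100 nM MPP with or without 100 nM DPN, added 72 h after plating. Luciferase measured 16 h later relative to vehicle. Mean ± SEM, three experiments in triplicate; t-test vs vehicle.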

Homo sapiens [2] = organism: Homo sapiens; assay: Estrogenic activity at estrogen receptor in human MCF7:D5L cells co-expressing ERE assessed as induction of luciferase gene expression at 100 nM after 16 hrs by microplate reader in presence of 100 nM ERalpha antagonist MPP; type: functional, cell-based; summary of the method: as §1
Ishikawa [3] = assay: Estrogenic activity at estrogen receptor in human Ishikawa cells assessed as induction of alkaline phosphatase expression at 100 nM after 72 hrs by microplate reader; type: cell-based
Summary of the method: (§2)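 Separate wells received 100 nM PPT, or 100 nM MPP with or without 100 nM DPN. AlkP activity read 72 h after dosing, relative to vehicle. Mean ± SEM of three experiments in triplicate; t-test vs vehicle.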

[4] = Estrogenic activity at estrogen receptor in human Ishikawa cells assessed as induction of alkaline phosphatase expression at 100 nM after 72 hrs by microplate reader relative to estradiol in presence of 100 nM ERalpha antagonist MPP; type: functional; summary of the method: as §2
[5] = Estrogenic activity at estrogen receptor in human MCF7:D5L cells co-expressing ERE assessed as induction of luciferase gene expression after 16 hrs by microplate reader; type: cell-based
Summary of the method: (§3)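 MCF-7:D5L cells (MCF-7 stably carrying ERE-driven luciferase reporter) plated at 12,000/well in phenol red-free MEM with 1 µg/mL insulin and 5% DCC-FBS. Compounds up to 10 µM, or DMSO (0.1% final), added 72 h after plating. Luciferase read 16 h later, as % of vehicle. Three independent experiments in triplicate.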

Homo sapiens [6] = organism: Homo sapiens; assay: Estrogenic activity at estrogen receptor in human MCF7:D5L cells co-expressing ERE assessed as induction of luciferase gene expression at 1 micoM after 16 hrs by microplate reader relative to untreated vehicle control; type: cell-based; summary of the method: as §3
Homo sapiens [7] = organism: Homo sapiens; assay: Estrogenic activity at estrogen receptor in human MCF7:D5L cells co-expressing ERE assessed as induction of luciferase gene expression at 10 micoM after 16 hrs by microplate reader relative to untreated vehicle control; type: cell-based; summary of the method: as §3
MCF7 [8] = assay: Antiproliferative activity against estrogen-deficient human MCF7 cells at 1 uM after 72 hrs by MTT assay relative to untreated vehicle control; type: functional
Summary of the method: (§4)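 MCF-7 cells plated at 8000/well in phenol red-free MEM with 1 µg/mL insulin and 5% DCC-FBS (estrogen-free). Compounds up to 10 µM (0.01–10 µM), or DMSO vehicle at 0.1% final, added 24 h after plating. MTT conversion read 72 h later at 550 and 690 nm (reference), as % of vehicle. […] Three independent experiments in triplicate.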

MCF7 [9] = assay: Antiproliferative activity against estrogen-deficient human MCF7 cells at 10 uM after 72 hrs by MTT assay relative to untreated vehicle control; type: functional; summary of the method: as §4
[10] = Estrogenic activity at estrogen receptor in human Ishikawa cells assessed as induction of alkaline phosphatase expression after 72 hrs by microplate reader; type: cell-based
Summary of the method: (§5)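 Ishikawa cells plated at 12,000/well in phenol red-free MEM, 1 µg/mL insulin, 5% DCC-FBS. Compounds up to 10 µM, or DMSO (0.1% final), added 24 h after plating. Alkaline phosphatase activity read 72 h later on a plate reader, as % of vehicle-treated cells. […] Three independent experiments in triplicate.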

Ishikawa [11] = assay: Estrogenic activity at estrogen receptor in human Ishikawa cells assessed as induction of alkaline phosphatase expression at 1 uM after 72 hrs by microplate reader relative to untreated vehicle control; type: cell-based; summary of the method: as §5
Ishikawa [12] = assay: Estrogenic activity at estrogen receptor in human Ishikawa cells assessed as induction of alkaline phosphatase expression at 10 uM after 72 hrs by microplate reader relative to untreated vehicle control; type: cell-based; summary of the method: as §5
MCF7 [13] = assay: Growth stimulation of human MCF7:D5L cells co-expressing ERE assessed as increase in viable cell number by MTT assay; type: functional, cell-based
MCF7 [14] = assay: Growth stimulation of estrogen-deficient human MCF7 cells at 0.01 to 10 uM after 72 hrs by MTT assay; type: functional, cell-based; summary of the method: as §4
MDA-MB-231 [15] = assay: Antiproliferative activity against ERalpha-deficient human MDA-MB-231 cells assessed as inhibition of cell proliferation at 10 uM after 72 hrs by MTT assay; type: functional; details: MDA-MB-231, 72 h
Summary of the method: (§6)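 MDA-MB-231 breast adenocarcinoma cells in phenol red-free MEM with 1 µg/mL insulin and 5% dextran-coated charcoal-treated FBS. Compound added 24 h after plating, DMSO vehicle at 0.1% final. Viable cells read 72 h later as MTT-formazan absorbance, 550 minus 690 nm reference, expressed as % of vehicle-treated cells.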

MDA-MB-231 [16] = assay: Antiproliferative activity against ERalpha-deficient human MDA-MB-231 cells assessed as inhibition of cell proliferation at 1 uM after 72 hrs by MTT assay; type: functional, cell-based; summary of the method: as §6
Ishikawa [17] = assay: Inhibition of estradiol-stimulated cell proliferation of human Ishikawa cells at 1 uM after 72 hrs by MTT assay; type: functional, cell-based
Ishikawa [18] = assay: Inhibition of estradiol-stimulated cell proliferation of human Ishikawa cells at 10 uM after 72 hrs by MTT assay; type: functional, cell-based
MCF7 [19] = assay: Stimulation of proliferation of estrogen-deficient human MCF7 cells after 72 hrs by MTT assay; details: MCF7, 72 h
MCF7 [20] = assay: Antiproliferative activity against estrogen-deficient human MCF7 cells after 72 hrs by MTT assay; type: functional, cell-based; details: MCF7, 72 h; summary of the method: as §4
Homo sapiens [21] = organism: Homo sapiens; assay: Estrogenic activity at estrogen receptor in human MCF7:D5L cells co-expressing ERE assessed as induction of luciferase gene expression at => 0.1 nM after 16 hrs by microplate reader in presence of 100 nM ER destabilizer fulvestrant; type: cell-based; summary of the method: as §1
Ishikawa [22] = assay: Estrogenic activity at estrogen receptor in human Ishikawa cells assessed as induction of alkaline phosphatase expression at => 0.1 nM after 72 hrs by microplate reader relative to untreated vehicle control in presence of 100 nM ER destabilizer fulvestrant; type: cell-based; summary of the method: as §2
Ishikawa [23] = assay: Growth stimulation of human Ishikawa cells at 10 uM after 72 hrs by MTT assay; type: functional, cell-based

Row | SMILES | EC50 [5] [nM] | EC50 [10] [nM] | EC50 (MCF7 [19]) [nM] | Efficacy (Homo sapiens [6]) [%] | Efficacy (Homo sapiens [7]) [%] | Efficacy (MCF7 [8]) [%] | Efficacy (MCF7 [9]) [%] | Efficacy (Ishikawa [11]) [%] | Efficacy (Ishikawa [12]) [%] | Activity (MCF7 [13]) | Activity (MCF7 [14]) | also measured
1 | CCCc1c(-c2ccc(O)cc2)nn(-c2ccc(O)cc2)c1-c1ccc(O)cc1 [PROPYLPYRAZOLETRIOL] | – | – | – | – | – | – | – | – | – | – | – | Activity (Homo sapiens [1]): Active; Activity (Homo sapiens [2]): inactive; Activity (Ishikawa [3]): Active; Activity [4]: 70%
2 | CCCCCCCCCCCNC(=O)Oc1cc(O)c2c(=O)c(-c3ccc(OC)cc3)coc2c1 | 320 | 1700 | – | 524 | 803 | 117 | 108 | 203 | 375 | inactive | inactive | inhibition at 10 µM (MDA-MB-231 [15]): 21%; inhibition (MDA-MB-231 [16]): inactive; inhibition (Ishikawa [17]): Active; inhibition (Ishikawa [18]): Active
3 | COc1ccc(-c2coc3cc(OC(=O)NCCBr)cc(O)c3c2=O)cc1 | 220 | 620 | 420 | 531 | 1050 | 151 | 145 | 302 | 440 | inactive | Active | –
4 | C[C@]12CC[C@@H]3c4ccc(O)cc4CC[C@H]3[C@@H]1CC[C@@H]2O [ESTRADIOL] | 0.0196 | 0.0246 | – | 402 | 402 | 185 | 185 | 440 | 440 | – | – | EC50 (MCF7 [20]): 0.0064 nM; Activity (Homo sapiens [21]): inactive; Activity (Ishikawa [22]): inactive
5 | COc1ccc(-c2coc3cc(OC(=O)NCCCl)cc(O)c3c2=O)cc1 | 140 | 660 | 680 | 635 | 1140 | 139 | 166 | 295 | 445 | inactive | Active | –

Now from value to compound, other results behind:

Row | EC50 [5] [nM] | EC50 [10] [nM] | EC50 (MCF7 [19]) [nM] | SMILES | Efficacy (Homo sapiens [6]) [%] | Efficacy (Homo sapiens [7]) [%] | Efficacy (MCF7 [8]) [%] | Efficacy (MCF7 [9]) [%] | Efficacy (Ishikawa [11]) [%] | Efficacy (Ishikawa [12]) [%] | Activity (MCF7 [13]) | Activity (MCF7 [14]) | also measured
6 | 180 | 520 | 280 | COc1ccc(-c2coc3cc(OC(=O)CBr)cc(O)c3c2=O)cc1 | 584 | 1320 | 156 | 154 | 332 | 387 | inactive | Active | –
7 | 140 | 470 | 550 | COc1ccc(-c2coc3cc(OC(=O)CCl)cc(O)c3c2=O)cc1 | 823 | 1310 | 152 | 155 | 314 | 354 | inactive | Active | –
8 | 300 | 420 | 210 | COc1ccc(-c2coc3cc(O)cc(O)c3c2=O)cc1 [BIOCHANIN] | 490 | 733 | 161 | 167 | 310 | 309 | – | Active | Activity (Ishikawa [23]): Active
